Published values pooled from the literature.
Target: Phosphatidylinositol 4-kinase beta (PI4KB, Homo sapiens, UniProt Q9UBF8)

| effect on | technique | tested at | remaining binding | Compound |
| --- | --- | --- | --- | --- |
| binding |  | 1 µM | 79% | CN(C)c1nccc(-c2cnc3ncccn23)n1 |
| binding | competition with immobilised ligand | 0.1 µM | 42% | C[C@@H](c1ccc(-n2cnc3c(N)ncnc32)cc1)N1CCc2nn(C)c(Cc3ccccc3)c2C1=O |
| binding |  | 1 µM | 19% | C[C@H]1CCN(c2nccc(-c3cnn4ncccc34)n2)C1 |
| cell-free assay | competition with immobilised ligand | 0.1 µM | 100% | CC(C)CC(=O)N1CCc2nc(-c3ccc(Br)cc3)nc(N(C)Cc3ccccc3)c2C1 |
| binding | competition with immobilised ligand | 1 µM | 76% | O=C(c1ccc(Nc2ncc(Cl)c(-c3cc4ccccc4s3)n2)cc1)N1CCC(N2CCCC2)CC1 |
| cell-free assay | competition with immobilised ligand | 5 µM | 25% | COc1ncc2cc3ccccc3nc2c1C#N |
| binding |  | 1 µM | 12% | c1cnn2ncc(-c3ccnc(N4CCC45COC5)n3)c2c1 |
| cell-free assay | competition with immobilised ligand | 1 µM | 100% | c1ccc(N2CCN(Cc3nc4ccccc4[nH]3)CC2)nc1 |
| binding | competition with immobilised ligand | 10 µM | 1.1% | c1cncc(-c2cccc(Nc3nccc(NC4CCCCC4)n3)c2)c1 |
| binding | competition with immobilised ligand | 1 µM | 58% | O=C(c1ccc(Nc2nccc(-c3cc4ccccc4s3)n2)cc1)N1CCC(N2CCCC2)CC1 |
| cell-free assay | competition with immobilised ligand | 1 µM | 71% | CNC(=O)Nc1ccc2c(c1)[C@@]1(CC2)OC(=O)N(CC(=O)N(Cc2ccc(F)cc2)[C@@H](C)C(F)(F)F)C1=O |
| binding |  | 1 µM | 100% | N[C@H]1CCN(c2nccc(-c3cnn4ncccc34)n2)C1 |
| cell-free assay | competition with immobilised ligand | 1 µM | 100% | CC(=O)C1=C(C)N(c2cccc(C(F)(F)F)c2)C(=O)N[C@@H]1c1ccc(C#N)nc1 |
| binding | competition with immobilised ligand | 1 µM | 100% | Nc1ncc2c(n1)-c1c([nH]c3ccc(C#CC4CC4)cc13)CCCC2 |
| binding | competition with immobilised ligand | 1 µM | 53% | COc1cnc(Nc2cccc(S(N)(=O)=O)c2)nc1N1CCN(c2ccccc2)CC1 |
| cell-free assay | competition with immobilised ligand | 1 µM | 94% | FC(F)(F)c1ccc2c(c1)nc(-c1cccnc1)n2C1CC1 |
| binding | competition with immobilised ligand | 1 µM | 92% | O=C(NCC1CCOCC1)c1n[nH]cc1NC(=O)c1c(F)cccc1F |
| cell-free assay | competition with immobilised ligand | 0.1 µM | 100% | COCCOc1nc(-c2ccc(Cl)nc2)nc2c1CN(C(=O)c1ncn3ccccc13)CC2 |
| binding |  | 1 µM | 56% | Cc1cnn2ncc(-c3ccnc(N(C)C)n3)c2c1 |
| binding | competition with immobilised ligand | 1 µM | 100% | O=C(NCCCN1CCOCC1)c1ccc(Nc2ncc(Cl)c(-c3ccc(Cl)s3)n2)cc1 |
| binding | competition with immobilised ligand | 5 µM | 0.05% | FC(F)(F)Oc1cccc(-c2cnc3ccc(-c4ccncc4)nn23)c1 |
| binding |  | 1 µM | 89% | F[C@@H]1CCN(c2nccc(-c3cnn4ncccc34)n2)C1 |
